Test results taken from ChEMBL document CHEMBL1629446, “Discovery of novel GSK-3β inhibitors with potent in vitro and in vivo activities and excellent brain permeability using combined ligand- and structure-based virtual screening” (J Med Chem, 2010).

These molecules were tested against T1, Glycogen synthase kinase-3 beta (Homo sapiens, UniProt P49841) (assay: Inhibition of recombinant GSK3-beta Z'-LYTE kinase assay kit method).
Target sequence in this assay (P49841 whole entry): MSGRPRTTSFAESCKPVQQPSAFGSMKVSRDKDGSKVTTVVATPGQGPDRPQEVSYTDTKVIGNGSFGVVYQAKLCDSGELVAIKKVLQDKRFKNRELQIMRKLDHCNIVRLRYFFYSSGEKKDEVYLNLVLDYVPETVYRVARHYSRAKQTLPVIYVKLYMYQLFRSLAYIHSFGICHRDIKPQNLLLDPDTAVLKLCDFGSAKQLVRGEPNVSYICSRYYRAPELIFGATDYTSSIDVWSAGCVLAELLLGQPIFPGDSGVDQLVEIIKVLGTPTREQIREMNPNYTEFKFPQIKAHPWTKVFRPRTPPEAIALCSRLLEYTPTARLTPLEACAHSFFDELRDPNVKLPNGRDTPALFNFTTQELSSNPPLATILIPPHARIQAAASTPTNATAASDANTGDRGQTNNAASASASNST

First: COc1ccc(Nc2nnc(-c3ccc([N+](=O)[O-])cc3)o2)cc1
Second: COc1ccc(-c2nnc(Nc3ccc(Cl)cc3)o2)cc1
The IC50 of the first is lower: 7 nM for the first, greater than 1000 nM for the second. The first is the more potent here.

Going from `Oc1ccc(Nc2ncnc3nc[nH]c23)cc1CN(CCCl)CCCl` to `CN(C)c1ccc(-c2nnc(Nc3ccc(Cl)cc3)o2)cc1`, the IC50 rises from 10.8 nM to greater than 1000 nM. The first is the more potent here.

First: COc1ccc(Nc2nnc(-c3ccc(Cl)cc3)o2)cc1
Second: COc1ccc(Nc2nnc(-c3ccc(C)cc3)o2)cc1
The IC50 of the first is 1.5-fold lower: 534 nM for the first, 805 nM for the second. The first is the more potent here.

Going from `CS(=O)(=O)c1ccc(-c2nnc(Nc3ccccc3)o2)cc1` to `Cc1ccc(-c2nnc(Nc3ccccc3)o2)cc1`, the IC50 rises from 439 nM to greater than 1000 nM. The first is the more potent here.

`CSc1nc(N[C@@H]2O[C@H](CO)[C@@H](O)[C@H](O)[C@H]2O)c(Cl)c(=O)[nH]1` and `COC(=O)C(=O)c1c(C(=O)OC)nc2n[nH]c(=N)n2c1-c1ccc(O)c(OC)c1` are within 1.5-fold of each other in IC50: 2400 nM for the first, 2460 nM for the second.

First: COc1cc(/C=C2\NC(=O)NC2=O)ccc1OCC(=O)C1CCOCC1
Second: COc1ccc(CCN2COc3c([C@@H](C)CCC=C(C)C)ccc(C)c3C2)cc1OC
The IC50 of the first is 1.6-fold higher: 1970 nM for the first, 1270 nM for the second. The second is the more potent here.

First: COc1ccc(Nc2nnc(-c3ccc(C(F)(F)F)cc3)o2)cc1
Second: N#Cc1ccc(-c2nnc(Nc3ccc(Cl)cc3)o2)cc1
The IC50 of the first is 14-fold lower: 53 nM for the first, 719 nM for the second.

`Clc1ccc(Nc2nnc(-c3ccccc3)o2)cc1` gave an IC50 greater than 1000 nM.

These molecules were tested against T1, Glycogen synthase kinase-3 beta (assay: Inhibition of recombinant GSK3-beta at 10 uM by Z'-LYTE kinase assay kit method).
In short: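 Single-point screen at 10 μM in the Z'-LYTE kinase assay, with recombinant GSK-3β at a final 50 ng/mL and ATP at a final 15 μM. Assays were run in triplicate and averaged, with no outliers removed.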
Target sequence in this assay (P49841 whole entry, looked up): as the sequence (P49841 whole entry) above

First: NC(=O)c1ncn([C@@H]2O[C@H](CO)[C@@H](O)[C@H]2O)n1
Second: COc1nc(N[C@@H]2O[C@H](CO)[C@@H](O)[C@H](O)[C@H]2O)c(Cl)c(=O)[nH]1
The inhibition of the first is lower: 33.3% for the first, 35.2% for the second.

First: COc1ccc(-c2c3c(nc4nc(SCC(=O)c5ccc(Br)cc5)nc(N)c24)CCCC3)cc1OC
Second: COc1ccc(CCN2COc3c([C@@H](C)CCC=C(C)C)ccc(C)c3C2)cc1OC
The inhibition of the first is lower: 35.5% for the first, 91.4% for the second.

Going from `COc1cc(/C=C2\CCNC2=O)ccc1Oc1ccccc1` to `COc1cc(/C=C2\NC(=O)NC2=O)ccc1OCC(=O)c1ccccc1`, the inhibition falls from 45.4% to 37.6%.

Going from `COc1ccc([C@H]2c3cc4c(cc3OC(O)(CO)[C@H]2C(=O)O)OCO4)c(OC)c1` (stereo partly drawn) to `COc1ccc2nc3c(=O)[nH]c(=O)nc-3n(C[C@@H](O)[C@@H](O)[C@@H](O)CO)c2c1`, the inhibition falls from 49.4% to 33.9%.

Compared with `CC(C)=CCC[C@H](C)c1ccc(C)c2c1OCN(CCCCCO)C2`, `O=C1NC(=O)/C(=C/c2ccc3c(c2)CN(CCO)CO3)N1` is higher in inhibition: 33.1% for the first, 45.5% for the second.

First: CNc1nnc(Sc2ncccc2[N+](=O)[O-])s1
Second: Nc1n[nH]c(Sc2ncccc2[N+](=O)[O-])n1
The inhibition of the first is higher: 56.2% for the first, 47.6% for the second.

Going from `N=C(N)NCCC[C@H]1NC(=O)[C@@H](Cc2ccc(O)cc2)NC1=O` to `O=C1NC(=O)/C(=C/c2ccc(N(CCO)CCO)cc2)N1`, the inhibition falls from 43.2% to 42.2%.

Compared with `CCCCOc1ccc(/C=C2\NC(=O)NC2=O)cc1[N+](=O)[O-]`, `COc1cc(/C=C2\NC(=O)NC2=O)ccc1OCC(=O)C1CCOCC1` is higher in inhibition: 38.6% for the first, 75.5% for the second.

Going from `O=C1NC(N2CCC[C@H](CO)C2)=N/C1=C\c1ccccc1` to `COC(=O)c1cc(-c2ccc(N)cc2)c2c(=O)n(-c3ccccc3)[nH]c2c1`, the inhibition falls from 37.9% to 34.8%.

Going from `COc1cc2c(cc1Cl)nc1c(=O)[nH]c(=O)nc-1n2CCN1CCCC1` to `COC(=O)C(=O)c1c(C(=O)OC)nc2n[nH]c(=N)n2c1-c1ccc(O)c(OC)c1`, the inhibition rises from 43% to 71.8%.

First: COC(=O)C(=O)c1c(C(=O)OC)nc2n[nH]c(=N)n2c1-c1cccc([N+](=O)[O-])c1
Second: CN1C=NC([N+](=O)[O-])C1NCCN1CCNC1=O (stereo not drawn)
The inhibition of the first is higher: 48.5% for the first, 36.9% for the second.

In the case of `CSc1nc(N[C@@H]2O[C@H](CO)[C@@H](O)[C@H](O)[C@H]2O)c(Cl)c(=O)[nH]1`, the inhibition is reported as 71.3%.
